From ChEMBL document CHEMBL3352511, “Pyrrole-3-carboxamides as potent and selective JAK2 inhibitors” (Bioorg Med Chem, 2014)
Active and inactive are the calls of the source. The calls are words filed in the database; no cut-off is given here.

Experiments:
A2780 = assay: Antiproliferative activity against human A2780 cells after 72 hrs by Cell Titer-Glo assay; format: functional, cell-based; details: A2780, 72 h
[1] = AUC(infinity) in Balb nu/nu mouse at 10 mg/kg, iv; format: ADME, organism-based, Plasma; design: dose 10 mg/kg, route intravenous, time infinity; details: Balb nu/nu, plasma
In short: (§1)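 Overnight-fasted male Nu/Nu mice, single intravenous dose in 10% Tween 80 in 5% dextrose, three mice. Saphenous vein blood taken at predose, 0.083, 0.5, 1, 6 and 24 h. Plasma obtained by centrifugation at 10,000g, 3 min, 4 °C, stored at -80 °C, then analysed by LC/MS/MS.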

SET-2 [2] = assay: Inhibition of STAT5 phosphorylation in human SET2 cells xenografted in SCID mouse assessed as tumor growth inhibition at 30 mg/kg, po as single dose measured at 1 to 3 hrs post treatment; format: functional, organism-based; design: dose 30 mg/kg
In short: (§2)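 SET-2 s.c. xenografts in irradiated female SCID mice were given one oral dose. Tumours were collected at several post-treatment times, 3 animals per time. Tumour lysates were western blotted for P-STAT5 and P-STAT3, with GAPDH as loading control.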

JAK3/JAK1 (Homo sapiens) = JAK3/JAK1 (Homo sapiens) (UniProt P52333+P23458); assay: Inhibition of JAK1/3-induced STAT5 phosphorylation in IL-2-activated human DERL7 cells at 10 uM after 2 hrs by SDS-PAGE analysis; format: cell-based
In short: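 DERL-7 cells were kept in RPMI 1640 with 10% FBS and 20 ng/ml human IL-2, then starved 18 h. Compound was applied for 2 h, followed by IL-2 stimulation (20 ng/ml, 15 min, 37 °C). Cold-PBS-washed cells were lysed in RIPA. Lysates were resolved by SDS-PAGE and western blotted for P-STAT5 and total STAT5, with ECL detection.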

[3] = AUC(infinity) in Balb nu/nu mouse at 10 mg/kg, po; format: ADME, organism-based; design: time infinity, dose 10 mg/kg, route oral; details: plasma
In short: (§3)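 Overnight-fasted male Nu/Nu mice, single oral dose in 0.5% methocel, three mice. Saphenous vein blood taken at predose, 0.083, 0.5, 1, 6 and 24 h. Plasma obtained by centrifugation at 10,000g, 3 min, 4 °C, stored at -80 °C, then analysed by LC/MS/MS.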

[4] = Volume of distribution at steady state in Balb nu/nu mouse at 10 mg/kg, iv; format: ADME, organism-based; design: dose 10 mg/kg, route intravenous; details: in vivo, read-out: Vdss; in short: as §1
Mus musculus [5] = assay: Toxicity in human SET2 cells xenografted SCID mouse assessed as reversible body weight loss at 30 mg/kg, po bid for 10 consecutive days measured after 10 days; details: in vivo, 240 h
[6] = biological target: Dual specificity protein kinase CLK1 (Homo sapiens) (UniProt P49759); assay: Inhibition of human CLK1 at 0.1 uM
In short: (§4)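 KINOMEscan active-site-directed competition binding panel of 442 human kinases, compound tested at 0.1 µM. Primary screen results expressed as % Ctrl, where lower values mean stronger binding.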

[7] = Half life in Balb nu/nu mouse at 10 mg/kg, iv; format: ADME, organism-based; design: dose 10 mg/kg, route intravenous; details: in vivo; in short: as §1
[8] = biological target: Dual specificity protein kinase CLK2 (Homo sapiens) (UniProt P49760); assay: Inhibition of human CLK2 at 0.1 uM; in short: as §4
[9] = Antitumor activity against human SET2 cells xenografted in SCID mouse assessed as tumor growth inhibition at 50 mg/kg, po bid administered as 5 days on 5 days off for 3 cycles; format: functional; details: SET-2, 120 h, read-out: TGI
In short: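 Female SCID mice, 5–6 weeks old, given 200 Rads whole-body gamma irradiation, then inoculated s.c. with 10^7 SET-2 cells. Dosing by mouth started at 100-200 mm³ tumours; controls received vehicle (0.5% methocel). Seven animals per study.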

SET-2 [10] = assay: Inhibition of STAT3 phosphorylation in human SET2 cells xenografted in SCID mouse assessed as tumor growth inhibition at 50 mg/kg, po as single dose measured up to 12 hrs post treatment; format: functional, organism-based; design: dose 50 mg/kg; in short: as §2
Mus musculus [11] = assay: Toxicity in human SET2 cells xenografted SCID mouse assessed as reversible body weight loss at 50 mg/kg, po bid administered as 5 days on 5 days off for 3 cycles; format: organism-based; design: dose 50 mg/kg, route oral; details: in vivo, 120 h
In short: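 SET-2 xenografts (10^7 cells s.c.) in irradiated female SCID mice, seven per study, dosed orally from 100-200 mm³ tumours, with 0.5% methocel vehicle controls. Body weight loss recorded at end of treatment.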

[12] = Clearance in Balb nu/nu mouse at 10 mg/kg, iv; format: ADME, organism-based; design: dose 10 mg/kg, route intravenous; details: in vivo; in short: as §1
SET-2 [13] = assay: Effect on total STAT3 level in human SET2 cells at 0.08 to 10 uM after 2 hrs by SDS-PAGE analysis; format: functional, cell-based
In short: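 SET-2 cells were grown in RPMI 1640 with 10% FBS at 37 °C, 5% CO₂, and exposed to compound or DMSO for 2 h at 37 °C. Cells were washed in cold PBS and lysed in RIPA buffer. Equal lysate amounts went through SDS-PAGE and nitrocellulose transfer, then 5% milk/TBST blocking and overnight 4 °C probing for total STAT3/STAT5 and phospho-STAT, with ECL detection.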

[14] = Half life in Balb nu/nu mouse at 10 mg/kg, po; format: ADME, organism-based; design: dose 10 mg/kg, route oral; details: in vivo; in short: as §3

Sequence of Dual specificity protein kinase CLK1 (Homo sapiens) (P49759 whole entry, looked up): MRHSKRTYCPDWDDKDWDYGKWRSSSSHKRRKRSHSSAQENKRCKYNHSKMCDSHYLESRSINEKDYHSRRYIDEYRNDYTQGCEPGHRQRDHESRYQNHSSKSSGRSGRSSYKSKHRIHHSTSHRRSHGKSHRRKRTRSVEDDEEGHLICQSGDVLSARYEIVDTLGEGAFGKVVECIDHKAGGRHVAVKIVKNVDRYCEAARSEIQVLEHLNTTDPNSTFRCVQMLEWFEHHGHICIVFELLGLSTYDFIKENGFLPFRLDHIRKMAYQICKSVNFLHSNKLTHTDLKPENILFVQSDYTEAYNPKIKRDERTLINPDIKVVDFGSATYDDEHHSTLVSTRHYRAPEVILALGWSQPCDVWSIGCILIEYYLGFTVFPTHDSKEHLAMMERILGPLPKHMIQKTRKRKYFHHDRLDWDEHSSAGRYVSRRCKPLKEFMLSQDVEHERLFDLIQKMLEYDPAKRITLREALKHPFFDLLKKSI
Sequence of Dual specificity protein kinase CLK2 (Homo sapiens) (P49760 whole entry, looked up): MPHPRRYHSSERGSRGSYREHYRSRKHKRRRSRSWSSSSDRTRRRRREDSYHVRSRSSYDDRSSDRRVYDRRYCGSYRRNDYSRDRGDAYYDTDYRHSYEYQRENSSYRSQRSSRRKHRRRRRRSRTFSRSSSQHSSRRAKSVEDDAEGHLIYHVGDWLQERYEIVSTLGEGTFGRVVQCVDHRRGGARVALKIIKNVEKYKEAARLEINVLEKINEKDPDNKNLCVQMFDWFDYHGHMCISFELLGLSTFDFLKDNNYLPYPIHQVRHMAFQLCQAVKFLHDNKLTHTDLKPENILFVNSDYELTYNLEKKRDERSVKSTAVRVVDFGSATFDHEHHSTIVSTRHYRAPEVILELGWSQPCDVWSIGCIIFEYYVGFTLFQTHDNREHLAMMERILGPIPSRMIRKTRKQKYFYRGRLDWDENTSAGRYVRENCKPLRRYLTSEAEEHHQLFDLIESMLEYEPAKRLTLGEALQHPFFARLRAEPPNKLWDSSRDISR

With `NC(=O)c1cc(-c2ccnc(N)n2)[nH]c1-c1cc(C(F)(F)F)ccc1Cl` the IC50 (A2780) was 1.47 µM, the AUC(0-inf) [1] was 26.4 µM·h and the inhibition (SET-2 [2]) was “Active”. For the same compound, the inhibition (JAK3/JAK1 (Homo sapiens)) was “Active”, the AUC(0-inf) [3] was 9.5 µM·h and the Vd [4] was 0.9 L/kg. For the same compound, the Activity (Mus musculus [5]) was 6%, the inhibition [6] was 1% and the half-life [7] was 1.1 h. For the same compound, the inhibition [8] was 1%, the inhibition in vivo at 50 mg/kg [9] was 95% and the inhibition (SET-2 [10]) was “Active”. For the same compound, the Activity (Mus musculus [11]) was 15%, the clearance [12] was 16.2 mL/min/kg and the Activity (SET-2 [13]) was “inactive”. For the same compound, the half-life [14] was 2.3 h.
